Measurements from article PMC5672925 (British Journal of Cancer, 2017).
“Also recorded” adds a separate entry of the source.

Legend:
[1] = test system: relapsed and/or refractory MM; conditions: ref Richardson et al, cited from earlier work
[2] = test system: patients with relapsed/refractory MM; test: Phase I dose escalation; format: in vivo, human; conditions: days 1, 4, 8, 11 every 3 weeks, up to KW-2478 175 mg m^−2 plus BTZ 1.3 mg m^−2
Method in brief: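 DLT window was cycle 1, graded by CTCAE v4.0. DLT was related non-haematologic grade ≥3 toxicity (controllable GI events excepted) or grade 4 haematologic toxicity (neutropenia ≤5 days excepted).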

[3] = test system: patients with advanced, relapsed/refractory B-cell malignancies (predominantly with MM); conditions: ref Yong et al, 2016, cited from earlier work
[4] = Plasma pharmacokinetics of KW-2478 in phase I, cycle 1; format: in vivo, human
[5] = test system: MM models; conditions: cited from earlier work
[6] = test system: patients with relapsed/refractory MM; test: Safety: treatment-related adverse events; format: in vivo, human
Method in brief: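 Safety population was all patients receiving ≥1 dose. AEs were graded by CTCAE v4.0; treatment-related meant possibly, probably or definitely drug-related per investigator. Vital signs, vision, peripheral neuropathy, haematology and chemistry were checked at screening, on days 1, 4, 8, 11 and 16–18 of each cycle, at end of treatment and at 30-day follow-up. Phase I screening included slit-lamp retinal examination.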

[7] = test system: relapsed/refractory multiple myeloma; format: in vivo, human; conditions: comparison with historical single-agent BTZ
Method in brief: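 Response graded by IMWG criteria, with minimal response added per ASH-FDA panel. Assessed in evaluable phase II patients plus phase I patients at RP2D (KW-2478 175 mg m−2 i.v. over 1 h, 30 min after BTZ 1.3 mg m−2 bolus, days 1, 4, 8, 11 of 21-day cycles). Duration of response ran from first CR/PR/MR to PD or death. PFS ran from treatment day 1 to PD or death. Both by Kaplan–Meier.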

[8] = large-scale phase III trials, 2005, Orlowski et al, 2007

Row | SMILES | ORR, BTZ alone (reference) ([1]; SUMMIT trial, 2006) [%] | Median PFS, single-agent BTZ [1, 8] [months] | ORR, single-agent BTZ [1, 8] [%] | Maximum tolerated dose (MTD) [2] | Single-agent clinical activity [3] | Tolerability ([3]; single agent) | Mean CL, range ([4]; 130 mg m^−2 dose) [L/h] | Mean CL, range ([4]; 175 mg m^−2 dose) [L/h] | Effect of increase in BTZ dose on KW-2478 pharmacokinetics ([4]; co-administered BTZ 1 vs 1.3 mg m^−2) | Accumulation ([4]; day 11 vs day 1, cycle 1) | Antitumour activity ([5]; KW-2478 alone, ref Nakashima et al, 2010) | Antitumour activity in MM cells in the presence of bone marrow stromal cells ([5]; ref Juliger et al, 2008) | Ocular safety ([6]; in combination with BTZ) | Effect on toxicity of BTZ in the combination regimen ([6]; in vivo) | Contribution of KW-2478 to the efficacy of BTZ alone [7]
1 | CC(C)C[C@H](NC(=O)[C@H](Cc1ccccc1)NC(=O)c1cnccn1)B(O)O [BTZ, bortezomib] | 35 | ~6 | ~40 | – | – | – | – | – | – | – | – | – | – | – | –
2 | CCc1c(O)cc(O)c(C(=O)c2ccc(OCCN3CCOCC3)c(OC)c2)c1CC(=O)N(CCOC)CCOC [KW-2478] | – | – | – | not reached | modest single-agent activity; also recorded: preliminary signs of clinical activity were seen | well tolerated | 25.9 to 33.3 | 32.2 to 62.0 | did not affect | Accumulation did not occur | exhibits antitumour activity | retained | did not raise any ocular safety concerns | did not enhance the toxicity of BTZ | insufficient evidence that KW-2478 added to the efficacy of BTZ alone
